# High-throughput results as filed in PubChem.
# Vif imaging – HIV Vif inhibition. HEK293T cells, Vif self-association by quenched fluorescence, imaging, 24 h. inhibition, % at 7.49 µM. actives 0.35% (n = 340,000); in the data active = inhibition above about 50%, passing the limit was not always enough; inconclusive = no clear call, values can overlap the other calls; inactive = below about 31%
# SR-BI DiI-HDL act – SR-BI HDL lipid transfer activation. CHO ldlA[mSR-BI] cells, DiI-HDL uptake fluorescence, 3 h; 100 = double the neutral-control signal. activation, % at 12.5 µM. actives 0.096% (n = 320,000). AID 504775;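 active = mean replicate activation of at least 60% and every replicate at or above 60%; inconclusive = mean or all-replicate condition met, but not both; inactive = mean below 60% and not all replicates reaching 60%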;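 note: 0% = median plate neutral-control signal and 100% = twice that signal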
#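 Test system: SR-BI-overexpressing, LDLR-lacking CHO cells; Medium: Ham's F12 with 0.5% BSA, HEPES 25 mM, pH 7.4; Schedule: 3 h, 37 °C; Technique: bottom-read fluorescence, 550/595 nm.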
# Bfl-1 A1 inh – inhibitors of the anti-apoptotic protein A1, read as caspase activation; MEF A1-2A-BIM cells, Caspase-Glo 3/7 luminescence, 3 h; percent of clofoctol response, vehicle zero; caspase activation, % (concentration not given with the values); actives 0.066% (n = 330,000); AID 2462;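 active = over half of replicate activation scores above 10%, or exactly half above 10 with the replicate mean above 10; inconclusive = replicate mean below 10 yet half the replicates above 10; inactive = over half of replicates below 10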
# SR-BI DiI inh – inhibitors of mouse SR-BI mediated HDL lipid uptake; Q61009; ldlA[mSR-BI] CHO cells, DiI-HDL uptake fluorescence, 3 h; inhibition, % at 12.5 µM; actives 0.96% (n = 320,000); AID 488896;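 active = mean replicate inhibition of at least 70% and a set share of replicates each scoring 70 or more; inconclusive = meets just one of the two criteria; inactive = fails both criteria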;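 note: 0% = median of neutral control wells and 100% = median of positive control wells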
# Target sequence (Q61009 whole entry, looked up): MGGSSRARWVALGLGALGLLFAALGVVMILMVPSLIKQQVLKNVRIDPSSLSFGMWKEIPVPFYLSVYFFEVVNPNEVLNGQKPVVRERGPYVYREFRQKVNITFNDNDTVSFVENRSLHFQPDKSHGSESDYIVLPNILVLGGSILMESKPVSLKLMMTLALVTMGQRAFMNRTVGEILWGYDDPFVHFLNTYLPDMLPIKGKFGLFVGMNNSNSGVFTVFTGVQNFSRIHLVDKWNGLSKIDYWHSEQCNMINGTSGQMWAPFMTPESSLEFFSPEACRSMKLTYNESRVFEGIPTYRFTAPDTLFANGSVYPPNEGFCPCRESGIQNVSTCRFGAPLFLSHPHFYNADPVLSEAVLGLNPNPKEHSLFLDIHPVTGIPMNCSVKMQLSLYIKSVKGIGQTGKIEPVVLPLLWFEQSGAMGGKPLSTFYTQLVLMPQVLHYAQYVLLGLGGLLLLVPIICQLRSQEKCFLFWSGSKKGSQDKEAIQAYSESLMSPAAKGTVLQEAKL
# H9c2 TAG inh – triacylglycerol accumulation inhibition | H9c2 cells, Nile Red lipid (TAG) fluorescence; cells loaded with 200 µM oleic acid | inhibition, % at 12.5 µM | actives 0.66% (n = 230,000);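 active = pattern-corrected inhibition of lipid staining of at least 50% with the nuclear-stain viability signal not falling by more than 50%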;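 note: 0% = DMSO wells and 100% = triacsin C control wells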
# Numbers without * were called inactive; i = inactive; ? = inconclusive; · = no result given; ! = not confirmed by another sample. Hits are enriched below; roughly 1.6% of the tested compounds scored in any of these assays.
SMILES,Vif imaging,SR-BI DiI-HDL act,Bfl-1 A1 inh,SR-BI DiI inh,H9c2 TAG inh
Oc1ccc(Cl)cc1N=Cc1sc2ccccc2c1Cl,-2,-5,1,5,5
COc1ccc(N/C=C/C(=O)c2cc(OC)c(OC)c(OC)c2)cc1,-2,-72,0,72*,·
O=C(CCl)N=c1sccn1Cc1cccc2ccccc12,?,21,·,-21,62*
CC1=NN(C(=O)c2ccccc2)C(O)(c2ccc(Br)cc2)C1 (configuration not stated),-6,-94,-1,94*,3
O=C(c1n[nH]c2ccccc12)N1CCN(S(=O)(=O)c2ccc(Cl)cc2)CC1,-1,-15,0,15,5
O=C1C=CC(=O)c2c(O)c(N3CCN(CCO)CC3)c(Cl)c(O)c21,127*,-35,·,35,100*
Cc1[nH]n(-c2ccc(Br)cc2)c(=O)c1/C=N/NC(=O)c1ccccc1,8,-136,-9,136*,·
CC(C)n1cc(CN2CCN(C)C(CCO)C2)c2ccccc21 (configuration not stated),-2,-3,0,3,·
CC(=O)Nc1ccc(NC(=O)c2ccc(NC(=O)c3ccccc3)cc2)cc1,0,-26,0,26,-6
O=S(=O)(c1ccccc1)N(F)S(=O)(=O)c1ccccc1,59*,-7,0,7,-10
CCc1ccccc1Nc1nc(N)nc(COC(=O)CCC(=O)c2ccc(F)cc2)n1,10,27,0,-27,3
CCCn1c(=O)[nH]c(=O)c2c1nc(-c1ccc(C#N)cc1)n2CCOC,-2,14,1,-14,·
Cc1ccc(NC2CC(=O)N(c3cccc([N+](=O)[O-])c3)C2=O)cc1 (configuration not stated),2,-83,0,83*,15
COc1ccccc1NNC(=O)c1cccnc1Oc1ccccc1,-3,20,-1,-20,-4
C[C@@]12C(=O)OC(=O)[C@]1(C)C1CCC2O1,-19,-89,3,89*,102
O=C(Cn1nc(CNc2ccc(Br)cc2)[n+]2c1CCCCC2)c1ccc([N+](=O)[O-])cc1,0,-9,0,9,4
COc1cc2sc3cc(NCc4ccc5c(c4)OCO5)ccc3c(=O)c2cc1OC,-9,-73,-1,73*,-10
Cc1cccc(C(=O)Nc2ccc(C(=O)N/N=C/c3ccc4c(c3)OCO4)cc2)c1,15,-85,1,85*,·
COCCCN1CC(=O)N2C(c3cccc(C)c3)c3[nH]c4ccccc4c3C[C@H]2C1=O (some centres not stated),-2,-76,0,76*,·
COc1ccc(NC(=O)c2ccc(CNc3c(NC4CCCCC4)c(=O)c3=O)cc2)cc1OC,0,-78,1,78*!,9
CCC(C(=O)Nc1ccc(OC)c(Cl)c1)c1ccccc1 (configuration not stated),·,-14,0,14,·
O=C(N/N=C/c1ccc(F)cc1)c1cccc(NC(=O)c2ccc(F)cc2)c1,12,-72,-1,72*,·
COc1cc(C(=O)Nc2ccc3c(c2)OCCO3)ccc1OC(F)F,7,-79,-7,79*,·
COc1ccc(-c2c(-c3cc(OC)cc(OC)c3)n(C)c3ccc(-c4ccc5[nH]ccc5c4)cc23)cc1,10,-76,0,76*,·
CC(=O)c1ccc(NC(=O)C(C)Sc2nnc(C3CC3)n2C2CC2)cc1 (configuration not stated),2,-76,-1,76*,3
SMILES,Vif imaging,SR-BI DiI-HDL act,Bfl-1 A1 inh,SR-BI DiI inh,H9c2 TAG inh
CC(OC(=O)C1=COCCO1)C(=O)NC(C)c1ccc(Cl)cc1Cl (configuration not stated),-14,5,0,-5,0
O=C(CSc1n[nH]c(=O)[nH]c1=O)N/N=C/c1ccccc1,14,52,0,-52,-6
COc1ccccc1/C=N/Nc1cc(C)nc(N2CCOCC2)n1,-10,-14,1,14,3
COCCOC(=O)c1c(C)n(C)c2ccc(OC(=O)c3c(OC)cccc3OC)cc12,-12,397*,0,-397,·
CCC1=NN(C(=O)c2cccc([N+](=O)[O-])c2)C(O)(c2ccc(C)cc2)C1 (configuration not stated),-3,-76,-1,76*,·
C[C@@H]1CN([C@H](C)CO)C(=O)CCCn2cc(nn2)CO[C@H]1CN(C)C(=O)c1ccc2ccn(C)c2c1,18,·,·,·,·
CC1CCCN(C(=O)c2ccc3c(c2NCCO)C(=O)c2ccccc2C3=O)C1 (configuration not stated),-4,6,1,-6,90*
C/C=C/c1ccc(OCCCNC)c(OC)c1,2,7,0,-7,-14
Cc1[nH]n(-c2ccccc2)c(=O)c1/C=N/Nc1nncc(-c2ccccc2)n1,-11,-91,1,91*,·
COc1ccc(NC(=O)c2cc(-c3ccccn3)nc3ccccc23)c(OC)c1,15,-55,0,55,0
NC(=S)NNc1ccnc2cc(Cl)ccc12,2,-90,0,90*,-12
O=C(Nc1ccc(Nc2ccccc2)cc1)c1ccc(F)cc1,-1,-38,-3,38,·
CCN(CC)C(=O)c1cccc(NC(=O)c2cc(-c3ccccn3)nc3ccccc23)c1,0,-75,0,75*,26
CCCNC(=O)c1nn2cc(Br)cnc2c1Br,-9,30,2,-30,1
O=C(OCC(=O)N1CCc2ccccc2C1)c1c(F)cccc1Cl,-2,-14,-3,14,-16
O=S(=O)(C/C(=C/CO)S(=O)(=O)c1ccccc1)c1ccccc1,62*,19,0,-19,·
COc1cccc(-c2csc(N3CCN(C(=S)Nc4ccccc4Cl)CC3)n2)c1,-7,-14,1,14,·
C[C@H](CO)N1C[C@H](C)[C@@H](CN(C)S(=O)(=O)c2ccccc2)OCCCC[C@H](C)Oc2ccc(NC(=O)CCC(F)(F)F)cc2C1=O,-1,·,·,·,25
CCOC(=O)C1=C(C)NC(C)=C(C(=O)OC)C1c1cccc([N+](=O)[O-])c1 (configuration not stated),135*,10,0,-7,1
COc1ccc(N=C2NC(=O)S/C2=C\c2ccc(N(C)C)cc2)cc1,104*,-33,-1,33,-43
C/C(N)=C(/C#N)C(=O)COC(=O)CCCNC(=O)c1ccc(Cl)cc1,1,28,0,-28,3
C=CCOC(=O)C(C#N)c1nc2ccccc2nc1N1CCN(c2ccccc2OC)CC1 (configuration not stated),-13,-82,-1,82*,·
CCc1noc(C)c1C(=O)NNC(=O)c1ccc(N(CC)CC)cc1,60*,-19,1,19,23
COc1ccc(NC(=O)N(C)C[C@H]2OCCCC[C@@H](C)Oc3ccc(NC(=O)c4ccccc4)cc3C(=O)N([C@H](C)CO)C[C@@H]2C)cc1,-4,·,·,·,9
CCC(CO)Oc1cc(NC(=O)c2ccccc2[N+](=O)[O-])c2ncn(C(C)C)c2c1 (configuration not stated),-3,-39,0,39,36
